Calls of active or inactive are those of the source. The rule behind the calls is not given here.
Tests used:
[1] = Induction of micronucleation in potoroo PtK2 cells at 2 uM after 7 hrs by flow cytometry; assay type: functional, Potorous tridactylus
[2] = Displacement of [3H]discodermolide from microtubule assessed as bound radioligand level at 20 uM treated after radioligand addition by competitive binding assay
PtK2 [3] = test: Induction of micronucleation in potoroo PtK2 cells at 2 uM treated for 7 hrs followed by compound washout measured after 48 hrs by flow cytometry; assay type: functional, cell-based; conditions: Potorous tridactylus
PtK2 [4] = test: Induction of micronucleation in potoroo PtK2 cells at 2 uM treated for 7 hrs followed by compound washout measured after 16 hrs by flow cytometry; conditions: Potorous tridactylus
[5] = Induction of mitotic cell cycle arrest in potoroo PtK2 cells assessed as accumulation of cells at SubG1 phase at 5 uM treated for 7 hrs, washed followed by 16 hrs incubation by flow cytometry (Rvb= 2%); assay type: functional, Potorous tridactylus
[6] = Induction of mitotic cell cycle arrest in potoroo PtK2 cells assessed as accumulation of cells at G2+M phase at 2 uM after 7 hrs by flow cytometry (Rvb= 22.1%); assay type: functional, Potorous tridactylus
[7] = Induction of mitotic cell cycle arrest in potoroo PtK2 cells assessed as accumulation of cells at G2+M phase at 2 uM treated for 7 hrs, washed followed by 16 hrs incubation by flow cytometry (Rvb= 23%); assay type: functional, Potorous tridactylus
[8] = Induction of mitotic cell cycle arrest in potoroo PtK2 cells assessed as accumulation of cells at G2+M phase at 5 uM treated for 7 hrs, washed followed by 48 hrs incubation by flow cytometry (Rvb= 22.3%); assay type: functional, Potorous tridactylus
A549 [9] = test: Cytotoxicity against human A549 cells; assay type: functional, cell-based
A2780 [10] = test: Induction of mitotic cell cycle arrest in human A2780 cells assessed as accumulation of cells at G1/G0 phase at 100 nM after 24 hrs by flow cytometry (Rvb= 60%); assay type: functional
[11] = Induction of mitotic cell cycle arrest in potoroo PtK2 cells assessed as accumulation at S phase at 5 uM after 7 hrs by flow cytometry (Rvb= 15.5%); assay type: functional, Potorous tridactylus
A549 [12] = test: Induction of mitotic cell cycle arrest in human A549 cells assessed as accumulation of cells at SubG1 phase at 100 nM after 24 hrs by flow cytometry (Rvb= 25%); assay type: functional
[13] = Induction of mitotic cell cycle arrest in potoroo PtK2 cells assessed as accumulation of cells at SubG1 phase at 5 uM treated for 7 hrs, washed followed by 48 hrs incubation by flow cytometry (Rvb= 1.1%); assay type: functional, Potorous tridactylus
PtK2 [14] = test: Induction of micronucleation in potoroo PtK2 cells at 10 uM after 7 hrs by flow cytometry; conditions: Potorous tridactylus
[15] = Induction of micronucleation in potoroo PtK2 cells at 5 uM treated for 7 hrs followed by compound washout measured after 16 hrs by flow cytometry; assay type: functional, Potorous tridactylus
[16] = Induction of micronucleation in potoroo PtK2 cells at 2 uM treated for 7 hrs followed by compound washout measured after 16 hrs by flow cytometry; assay type: functional, Potorous tridactylus
[17] = Displacement of [3H]paclitaxel from microtubule assessed as bound radioligand level at 20 uM treated after radioligand addition by competitive binding assay
Tubulin (Homo sapiens) [18] = target: T1, Tubulin (Homo sapiens) (UniProt P68371+Q9H4B7+P0DPH7+P68366+Q13509+Q71U36+P04350+Q3ZCM7+P07437+P68363+Q9BQE3+Q6PEY2+Q13885+Q9BVA1+Q9BUF5); test: Induction of covalent modification of tubulin at Thr220 and Asn228 in human A549 cells by HPLC analysis; assay type: cell-based
Method in brief: (§1)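 A549 monolayers exposed 24 h to 1 µM ligand or 0.1% DMSO. Tubulin purified from homogenate supernatant by one-step DEAE ion exchange (0.4 M KCl load, 0.8 M KCl elution) to 90% purity. Tryptic or chymotryptic digests analysed by HPLC-MRM with Q3 at m/z 249.0. Adduct fraction estimated from the areas of modified and unmodified peptide peaks.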

[19] = Displacement of [3H]paclitaxel from microtubule assessed as bound radioligand level at 20 uM treated before radioligand addition by competitive binding assay
[20] = Induction of micronucleation in potoroo PtK2 cells at 10 uM after 7 hrs by flow cytometry; assay type: functional, Potorous tridactylus
[21] = Binding affinity to microtubule at 30 uM after 30 mins by HPLC-MS analysis
[22] = Induction of mitotic cell cycle arrest in potoroo PtK2 cells assessed as accumulation at S phase at 5 uM treated for 7 hrs, washed followed by 48 hrs incubation by flow cytometry (Rvb= 10.7%); assay type: functional, Potorous tridactylus
A549 [23] = test: Induction of mitotic cell cycle arrest in human A549 cells assessed as accumulation of cells at G1/G0 phase at 100 nM after 24 hrs by flow cytometry (Rvb= 39.2%); assay type: functional
[24] = Induction of mitotic cell cycle arrest in potoroo PtK2 cells assessed as accumulation of cells at G1/G0 phase at 2 uM treated for 7 hrs, washed followed by 16 hrs incubation by flow cytometry (Rvb= 59%); assay type: functional, Potorous tridactylus
A549 [25] = test: Binding affinity to beta-tubulin in human A549 cells at 1 uM after 24 hrs by HPLC analysis; assay type: cell-based; method in brief: as §1
[26] = Cytotoxicity against human A2780AD cells; assay type: functional, cell-based; conditions: A2780 ADR
[27] = Induction of mitotic cell cycle arrest in potoroo PtK2 cells assessed as accumulation of cells at G1/G0 phase at 5 uM after 7 hrs by flow cytometry (Rvb= 60%); assay type: functional, Potorous tridactylus
A549 [28] = test: Induction of mitotic cell cycle arrest in human A549 cells assessed as accumulation at S phase at 100 nM after 24 hrs by flow cytometry (Rvb= 16%); assay type: functional
[29] = Binding affinity to microtubule
[30] = Induction of mitotic cell cycle arrest in potoroo PtK2 cells assessed as accumulation at S phase at 2 uM treated for 7 hrs, washed followed by 48 hrs incubation by flow cytometry (Rvb= 10.7%); assay type: functional, Potorous tridactylus
[31] = Induction of mitotic cell cycle arrest in potoroo PtK2 cells assessed as accumulation of cells at SubG1 phase at 5 uM after 7 hrs by flow cytometry (Rvb= 2.4%); assay type: functional, Potorous tridactylus
[32] = Induction of mitotic cell cycle arrest in potoroo PtK2 cells assessed as accumulation of cells at SubG1 phase at 2 uM after 7 hrs by flow cytometry (Rvb= 2.4%); assay type: functional, Potorous tridactylus
Tubulin (Homo sapiens) [33] = target: T1, Tubulin (Homo sapiens); test: Binding affinity to tubulin in human A549 cells
A2780 [34] = test: Cytotoxicity against human A2780 cells; assay type: functional, cell-based
[35] = Induction of micronucleation in potoroo PtK2 cells at 5 uM after 7 hrs by flow cytometry; assay type: functional, Potorous tridactylus
[36] = Induction of mitotic cell cycle arrest in potoroo PtK2 cells assessed as accumulation of cells at G1/G0 phase at 100 nM after 24 hrs by flow cytometry (Rvb= 60.8%); assay type: functional, Potorous tridactylus

**Q.** With `CC1=C[C@H]2[C@@H](O)[C@H](C)[C@@H](O)[C@@H]2[C@H]2[C@@H]3C4=C5O[C@](C)(CC[C@@H](OC4=O)[C@H]5C)[C@@H]3C[C@@H]12` [CYCLOSTREPTIN] as the compound, how does the Activity [1] read?
**A.** The Activity was 4%.

**Q.** What about the Activity [2] of the same compound?
**A.** The Activity was 96%.

**Q.** What about the Activity (PtK2 [3]) of the same compound?
**A.** Its Activity is “Active”.

**Q.** And the Activity (PtK2 [4])?
**A.** Its Activity is 70%.

**Q.** What about the Activity [5] of the same compound?
**A.** Its Activity is 3.4%.

**Q.** What about the Activity [6] of the same compound?
**A.** The Activity was 32%.

**Q.** What about the Activity [7] of the same compound?
**A.** The Activity was 59%.

**Q.** And the Activity [8]?
**A.** The Activity was 77.1%.

**Q.** And the IC50 (A549 [9])?
**A.** The IC50 was 45.5 nM.

**Q.** And the Activity (A2780 [10])?
**A.** Its Activity is 12.1%.

**Q.** What about the Activity [11] of the same compound?
**A.** Its Activity is 17.5%.

**Q.** And the Activity (A549 [12])?
**A.** Its Activity is 15%.

**Q.** What about the Activity [13] of the same compound?
**A.** Its Activity is 5.4%.

**Q.** What about the Activity (PtK2 [14]) of the same compound?
**A.** The Activity was 4%.

**Q.** What about the Activity [15] of the same compound?
**A.** The Activity was 70%.

**Q.** What about the Activity [16] of the same compound?
**A.** Its Activity is 70%.

**Q.** What about the Activity [17] of the same compound?
**A.** Its Activity is 60%.

**Q.** And the Activity (Tubulin (Homo sapiens) [18])?
**A.** The Activity was “Active”.

**Q.** And the Activity [19]?
**A.** Its Activity is 25%.

**Q.** And the Activity [20]?
**A.** The Activity was 4%.

**Q.** What about the Activity [21] of the same compound?
**A.** Its Activity is “Active”.

**Q.** And the Activity [22]?
**A.** Its Activity is 8.6%.

**Q.** And the Activity (A549 [23])?
**A.** The Activity was 4%.

**Q.** What about the Activity [24] of the same compound?
**A.** Its Activity is 20.5%.

**Q.** And the Activity (A549 [25])?
**A.** Its Activity is “Active”.

**Q.** And the IC50 [26]?
**A.** Its IC50 is 51 nM.

**Q.** What about the Activity [27] of the same compound?
**A.** The Activity was 45.2%.

**Q.** What about the Activity (A549 [28]) of the same compound?
**A.** The Activity was 9%.

**Q.** What about the Kd [29] of the same compound?
**A.** Its Kd is 49 nM.

**Q.** What about the Activity [30] of the same compound?
**A.** Its Activity is 10%.

**Q.** What about the Activity [31] of the same compound?
**A.** Its Activity is 2.3%.

**Q.** What about the Activity [32] of the same compound?
**A.** The Activity was 2.6%.

**Q.** What about the Activity (Tubulin (Homo sapiens) [33]) of the same compound?
**A.** Its Activity is “Active”.

**Q.** And the IC50 (A2780 [34])?
**A.** Its IC50 is 43.5 nM.

**Q.** And the Activity [35]?
**A.** Its Activity is 4%.

**Q.** What about the Activity [36] of the same compound?
**A.** The Activity was 18.5%.

From ChEMBL document CHEMBL1240321, “Cyclostreptin binds covalently to microtubule pores and lumenal taxoid binding sites” (Nat Chem Biol, 2007)
